Screening results from PubChem BioAssay.
Rad51 HR inh: blocks human Rad51 in homologous recombination; hRad51 DNA strand exchange, fluorescence dequenching; inhibition, % at 10 µM; 0.085% of 200,000 active; AID 1385;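 active = inhibition above 40% at the single screening dose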;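 note: 0% = DMSO control wells and 100% = blanks with heterologous ssDNA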
Target sequence (Q06609 whole entry, looked up): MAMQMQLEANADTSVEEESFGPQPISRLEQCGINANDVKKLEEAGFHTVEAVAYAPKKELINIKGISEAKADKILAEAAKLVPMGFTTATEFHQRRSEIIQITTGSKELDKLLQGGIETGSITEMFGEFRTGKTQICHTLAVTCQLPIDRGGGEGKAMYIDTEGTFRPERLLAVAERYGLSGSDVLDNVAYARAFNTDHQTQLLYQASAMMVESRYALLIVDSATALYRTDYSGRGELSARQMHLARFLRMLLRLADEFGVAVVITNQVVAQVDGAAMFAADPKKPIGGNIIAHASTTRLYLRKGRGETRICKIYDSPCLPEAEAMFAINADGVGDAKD
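Test system: preformed human Rad51 ssDNA filaments; also added: Donor/quencher-labelled 47-bp dsDNA substrate; doses: 10 µM final, single point; times: 37 °C 15-min filament assembly, 30-min compound preincubation, 15-min exchange; detection: FRET fluorescence dequenching, excitation 485 nm, emission 520 nm; read-out basis: Fluorescence-based percent inhibition, control- and blank-normalised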
Yeast life ext: yeast lifespan extension. S. cerevisiae growth with nicotinamide, OD615; deaD strain in restrictive glucose medium. inhibition of the nicotinamide effect, % at 10 µM. 0.68% of 130,000 active;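 active = inhibition above a set limit, placed 3 SD over the median of all compounds, cut at about 26% in these data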;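 note: 0% = nicotinamide-treated wells and 100% = cells grown without nicotinamide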
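Test system: DeaD-strain S. cerevisiae / Buffer or medium: restrictive glucose medium / Also added: nicotinamide 1.5 mM / Doses: one concentration, 10 µM, DMSO 0.25% / Schedule: 48 h at 30 °C / Signal: OD615 measurement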
Measles CPE: protection of cells from measles virus; Measles virus-infected cells, CPE protection, absorbance; protection (pct of control), % at 4 µM; 1.5% of 140,000 active; in the data active = protection mostly above about 24%, no sharp cut-off; inactive = mostly below about 26%
Efa HMGR inh: blocks class II HMG-CoA reductase of Enterococcus faecalis. purified E. faecalis HMGR, NADPH absorbance 340 nm kinetic. inhibition, % at 10 µM. 0.41% of 190,000 active. AID 1066;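 active = inhibition above a set limit, the median over all tested compounds plus 3 SD, cut at about 9.5% in these data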;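 note: enzyme runs in reverse so mevalonate oxidation gives rising NADPH absorbance; 0% = complete reaction with DMSO and 100% = background rate lacking mevalonate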
Arbovirus anti: antivirals against arbovirus infection; arbovirus infection cell-based antiviral screen; inhibition, % at 10 µM; 0.37% of 200,000 active; in the data active = inhibition above about 30%
Yeast growth inh: chemicals that inhibit yeast BB579 growth in restrictive medium (lifespan-shortening candidates); S. cerevisiae BB579 growth, OD615, 48 h; inhibition, % at 10 µM; 0.51% of 140,000 active; AID 804;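 active = inhibition above a set limit, 3 SD over the mean compound inhibition, cut at about 44% in these data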
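Material: Saccharomyces cerevisiae DeaD strain BB579, replicative lifespan model yeast; buffer or medium: CSMM-D restrictive synthetic medium containing dextrose (glucose); compound: 10 µM single dose, DMSO 0.25%; timing: 48 h compound exposure at 30 °C after 4 h preincubation; signal: turbidity as optical density at 615 nm; benchmarks: positive control amphotericin B 10 µg/mL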
Starred values were filed as active, the others as inactive; x = not tested or not shown. An excerpt weighted towards active compounds, which were near 2.4% of everything screened.

SMILES	Rad51 HR inh	Yeast life ext	Measles CPE	Efa HMGR inh	Arbovirus anti	Yeast growth inh
COC(=O)c1ccc(NC(=O)CSCc2ccccc2)cc1	14.9	-17.3	3.4	5.0	4.8	4.5
O=S(=O)(c1ccccc1)c1nc(NCc2cccnc2)sc1Cl	6.9	x	x	-4.0	-29.9	x
c1ccc2c(c1)nnn1c3ccccc3nc21	2.9	-15.1	10.7	-0.7	-3.0	65.0*
COc1ccc(/C=N/NC(=O)c2cccc(Br)c2)cc1COc1ccccn1	9.3	x	x	x	x	x
C/C(CCN1CCCCc2nc(C)c(C)cc21)=N\O[C@@H](C)CN1CCCCc2nc(C)c(C)cc21	x	12.7	6.1	-6.9	-9.8	-41.8
CCCOc1ccc(CC(CC(=O)O)(C(=O)O)C(=O)O)cc1	1.0	-6.2	46.2*	-6.5	6.2	-34.5
CN1CC2([N+](=O)[O-])CC=C(Oc3ccccc3)C([N+](=O)[O-])(C1)C2 (configuration not stated)	0.3	9.8	30.1*	4.4	14.8	0.3
COCCn1c(-c2ccccc2Cl)nc2c(c(=O)c3ccccc3n2C)c1=O	17.3	-0.8	9.3	-2.4	30.6*	-40.9
COc1ccc(-c2cc(C(F)(F)F)nc(S(C)(=O)=O)n2)cc1	0.9	85.1*	2.9	-3.9	-31.9	-34.6
N=c1sccn1CC(=O)Nc1ccc(Cl)cc1[N+](=O)[O-]	25.0	x	x	x	x	x
CCOC(=O)/C=C/c1ccc2c(c1)S(=O)(=O)N(c1cccc(OC)c1)[C@H]2CC(=O)OCC	4.7	x	x	x	x	x
CCOc1ccc(C(=O)CC(=O)C(=O)NCCc2ccc(OC)c(OC)c2)cc1	2.2	13.6	37.9*	2.5	-0.8	16.3
CCCn1c(Nc2nc3ccccc3n2C)nc2ccccc21	9.7	-29.7	1.9	1.6	-29.2	89.8*
Cc1cc(C)n2nc(-c3ccc(F)cc3)nc2n1	-0.3	-22.8	23.4*	-4.8	-0.9	-20.4
COc1ccc(N2CCN(c3c(S(=O)(=O)c4ccccc4)cnc4ccc(OC)cc34)CC2)cc1	-9.0	4.1	22.8*	-2.9	4.5	-25.4
COc1ccc(-c2csc(NC(=O)c3ccco3)n2)cc1	1.5	x	0.7	-3.6	65.3*	-5.5
Cc1ccccc1CSc1nccn1-c1ccccc1	7.6	3.8	2.4	-0.1	-6.8	-26.1
CCOC(=O)/C(=C\c1cccnc1)C(=O)c1cc(C(C)=O)c(Nc2ccccc2)s1	-1.9	33.4*	17.3	-2.4	-35.7	-52.5
c1ccc(-c2cc(N3CCOCC3)nc3ccccc23)cc1	3.9	94.2*	3.9	3.6	0.4	-54.9
Cc1ccc(N=c2ssnc2Cl)cc1	-1.7	-6.6	7.6	-4.7	-33.4	20.2
CCN(CC(=O)Nc1ccc(C(=O)OC)cc1)Cc1ccccc1	10.9	x	x	-2.3	2.0	x
NS(=O)(=O)c1ccc(NC(=O)COC(=O)C2CC(=O)N(Cc3ccccc3)C2)cc1 (configuration not stated)	3.1	x	x	10.6*	14.4	x
Cc1nc(C)c(-c2nnc(-c3ccc(C(C)(C)C)cc3)o2)cc1C(=O)NN	9.0	-1.2	17.6	-1.1	-19.8	-26.8
COc1ccc(NC(=O)c2oc3ccccc3c2NC(=O)C2CC2)cc1	-2.5	-19.6	7.1	10.8*	0.0	8.2
CC(C)C1N=C2c3ccccc3N=C(SCC(=O)NCCc3ccc(S(N)(=O)=O)cc3)N2C1=O (configuration not stated)	1.4	-24.1	43.3*	0.6	5.2	16.7
SMILES	Rad51 HR inh	Yeast life ext	Measles CPE	Efa HMGR inh	Arbovirus anti	Yeast growth inh
CCOc1ccc2noc3c2c1C(=O)c1ccccc1-3	-4.8	-9.8	23.9	-2.6	-16.0	32.1
O=C1CCCC/C1=C/NCc1ccc(F)cc1	17.5	x	x	-1.7	-3.4	x
COCCCN(CC(=O)Nc1ccc(N2CCOCC2)cc1)S(=O)(=O)c1ccc(Cl)cc1	3.9	x	x	1.6	10.8	x
CC(C)c1ccc(NC(=S)NCCc2c[nH]c3ccccc23)cc1	2.1	-5.3	2.2	-5.7	-34.6	54.9*
O=C(CS(=O)Cc1ccccc1Cl)Nc1ccccc1Cl (configuration not stated)	2.1	x	x	2.7	-0.5	x
Cn1c(CN2CCCCC2)nc2cc(NC(=O)c3ccc(Cl)cc3)ccc21	-11.6	-16.3	7.0	-2.6	-20.5	-42.2
O=C(Nc1ccccc1-c1ccccc1)c1cccc(C(F)(F)F)c1	9.1	-3.4	3.1	3.0	-3.2	-2.8
O=c1oc2ccccc2c2c1ncn2C1CCCCC1	2.5	-10.6	38.1*	-3.6	-1.4	-23.1
